A selection follows.
Apaf-1 act – activates human Apaf-1 apoptosome. activity change, negative = activation, % at 20 µM. AID 489031. Apaf-1 apoptosome caspase-3 activation, DEVD-Rh110 fluorescence; active compounds read low. 330,000 compounds, 0.31% hits. O14727;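 active = activity change at or below -40% at 20 µM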
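Material: biochemical Apaf-1 apoptosome reconstitution; Medium: 20 mM HEPES buffer, pH 7.5, containing CHAPS and BSA; Reagent: dATP, cytochrome c, and (Z-DEVD)2-Rh110 caspase-3 substrate; Times: 30 min preincubation, 50 min reaction, room temperature; Signal: Rh110 fluorescence, excitation 480 nm, emission 540 nm; Measure: Caspase-3 activity via Apaf-1.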
Rh110 interf act – interferes with Rh110 fluorescence, flagging false Apaf-1 activators | fluorescence interference (activity change), % at 20 µM, hits read low | shares compounds with Apaf-1 act | AID 504616 | 980 tested, under 10 active | Rh110 fluorescence interference, quenched caspase reaction, Ex480/Em540;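 active = mean activity change at or below -40% when tested at 20 µM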
Apaf-1 act conf – confirmation of human Apaf-1 activators. AID 504617. shares compounds with Apaf-1 act. reconstituted apoptosome caspase-3 activity, DEVD-Rh110 fluorescence; active compounds read low. activity change, negative = activation, % at 20 µM. 980 compounds, 5% hits;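 active = mean activity change at or below -40%, meaning activation of 40% or more, at 20 µM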
Apaf1 act interf – counter-screen for Apaf-1 activators: fluorescence interference, dose response; shares compounds with Apaf-1 act; AID 588592; EC50, µM; 55 tested, under 10 active; fluorescence interference counterscreen, Apaf-1 activator assay; call rule not given here
The depositor's hits bear a star; . = no result shown.

SMILES	Apaf-1 act	Rh110 interf act	Apaf-1 act conf	others
Cc1ccc(CN(C)C(=O)CSc2nnc3n2CCCCC3)c(C)c1	-42.3*	-8.4	6.0
CCOC(=O)C1=C(COC(=O)c2ccc([N+](=O)[O-])s2)NC(=O)NC1C (stereo not drawn)	45.7	.	.
CC(C)=CCc1c(O)c(CC=C(C)C)c2c(c1O)C(=O)CC(c1ccc(O)cc1)O2 (stereo not drawn)	-149.9*	15.9	22.8
COc1ccc(-c2sc3ccccc3c2-c2ccc(OCCN(C)C)cc2)cc1	76.5	.	.
Cc1cc2cc(CNC(=S)Nc3ccc(OC(F)(F)F)cc3)ccc2n1C	59.1	.	.
COc1ccc(N2C(=O)CCC(C(=O)O)C2c2ccccc2OC)cc1 (stereo not drawn)	-172.2*	-1.6	5.9
CC1=NN(c2ccc(S(=O)(=O)O)cc2Cl)C(=O)C1	66.2	.	.
Cn1c(C(=O)NCCN2CCCCCC2)cc2c(=O)n(C)c3ccccc3c21	43.0	.	.
CC(C)c1nc(SCC(=O)c2c[nH]c3ccccc23)n[nH]1	-41.2*	0.6	5.8
CCOC(=O)Nc1ccc(NCc2ccc(F)cc2)nc1N	96.2	.	.
CC12CC3CC(C)(C1)CC(N)(C3)C2	-11.0	.	.
CCNC(=S)SCCOc1ccc(C)cc1	-127.3*	11.9	19.5
CN1CCN(C2Cc3cc(F)ccc3Sc3ccc(Cl)cc32)CC1 (stereo not drawn)	-77.7*	7.4	6.8
CN(C)C(=O)c1ccc(NC(=O)c2sccc2-c2ccccc2)cc1	44.9	.	.
Cc1ccc(C)c(NC(=S)NCCN(C2CCCCC2)C2CCCC2)c1	-73.1*	-1.3	12.6
c1ccc2c(c1)CCN(C1=Nc3cccc4cccc1c34)C2	42.9	.	.
N#C/C(=N/Nc1ccccc1[N+](=O)[O-])C(N)=S	-40.0*	9.7	4.1
CN1CCN(c2ccc(NC(=O)COc3ccccc3)cc2Cl)CC1	49.5	.	.
O=C(c1ccccc1)c1ccc2nc(-c3ccco3)c(-c3ccco3)nc2c1	40.6	.	.
COC(=O)c1c(C(C)=O)c(C)n(C)c1C	-343.1*	-1.3	10.9
CSc1ncc(CN2CCc3c([nH]c4ccccc34)C2c2cccc(O)c2)cn1 (stereo not drawn)	-158.5*	-3.7	13.7
O=C(Nc1ccc2c(c1)OCO2)C1CCCCN1S(=O)(=O)c1ccccc1 (stereo not drawn)	-95.0*	16.1	17.5
N#Cc1ccccc1OCC(=O)OCC(=O)N1CCCC1	-110.1*	11.0	14.8
CCc1ccc(S(=O)(=O)Nc2cc(SCC(=O)O)c(O)c3ccccc23)cc1	71.3	.	.
CC(C)(C(=O)O)c1ccc([C@H](O)CCCN2CCC(C(O)(c3ccccc3)c3ccccc3)CC2)cc1	-114.4*	12.7	11.8
SMILES	Apaf-1 act	Rh110 interf act	Apaf-1 act conf	others
COC(=O)CCC(=O)OC1(C)C(=O)C=C2C=C(C3CC3)N(Cc3ccccc3)C=C2C1=O (stereo not drawn)	42.2	.	.
CN(C)CCCN(C(=O)c1ccc(C(=O)c2ccccc2)cc1)c1nc2cc3c(cc2s1)OCO3	60.3	.	.
Cc1ccc(-c2noc(CCC(=O)N3CCN(c4cccc(C(F)(F)F)c4)CC3)n2)cc1	42.1	.	.
CN1CCN(C2=C(Cl)C(=O)C(c3cnc(N4CCCCC4)s3)=C(Cl)C2=O)CC1	84.3	.	.
CCC(COC)Oc1cc(NCc2ccccc2)c2ncn(C(C)C)c2c1 (stereo not drawn)	97.2	.	.
C#CCOCCOCCOCCNc1nc(N2CCN(C(=O)CCCCCCCCCCNC(=O)Cn3cc(C[C@@H](C)O)nn3)CC2)nc(N2CCN(C(=O)CCCCCCCCCCNC(=O)[C@H](CCCN=C(N)N)n3cc(C[C@@H](C)CC)nn3)CC2)n1	62.0	.	.
CCCCCCCCCn1c2c(c(=N)c3c1CCC3)CCCC2	51.1	.	.
O=C(NCc1ccccc1)c1ccc2nc(-c3ccco3)c(-c3ccco3)nc2c1	65.0	.	.
Cc1ccc(OCCNC(=O)CCNS(=O)(=O)c2ccc(C)cc2)cc1	-605.3*	16.5	13.2
CCc1cc[n+](C2=C([O-])c3ccccc3C(=O)/C2=N\S(=O)(=O)c2cccs2)cc1	68.2	.	.
CCOC(=O)CC1C(=O)NCCN1C(=O)c1sc2ccccc2c1Cl (stereo not drawn)	-259.9*	-1.8	11.9
O=C(NNC(=S)Nc1ccc(Cl)cc1)c1ccccc1	-66.2*	-2.8	5.2
C=CC[C@@H](Cc1ccc(F)cc1)C(=O)OC[C@H]1CCCN1C(=O)[C@@H](CC=C)CC(=O)N[C@H](CO)Cc1ccccc1	40.9	.	.
CC(=O)N(C)C1=C(N2CCOCC2)C(=O)c2ccccc2C1=O	64.8	.	.
COC(=O)c1ccccc1NC1=C/C(=N\S(=O)(=O)c2cccs2)c2ccccc2C1=O	91.9	.	.
O=S(=O)(c1ccc2nc(-c3ccco3)c(-c3ccco3)nc2c1)N1CCOCC1	77.3	.	.
COc1ccc2ccccc2c1C(O)c1nccn1C (stereo not drawn)	40.7	.	.
CCC(CO)Oc1cc(NCc2ccncc2)c2ncn(C(C)C)c2c1 (stereo not drawn)	41.3	.	.
CC(C)Cc1nnc(NC(=O)C2CSC3(C)CCC(=O)N23)s1 (stereo not drawn)	-83.4*	5.7	12.9
